High-throughput results deposited in PubChem BioAssay by several laboratories.
Compounds with a hit are over-represented: about 2.7% of the library has one in this group of screens.
PfM18AAP inh: PfM18AAP enzyme inhibition. recombinant PfM18AAP, H-Glu-NHMec fluorogenic cleavage. inhibition, % at 7.35 µM. 290,000 compounds, 1.2% hits;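 active means inhibition above the campaign mean inhibition over all tested compounds plus 3 SD, cut at about 28% in these data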
RBBP9 inh: inhibitors of human serine hydrolase RBBP9. 220,000 compounds, 0.2% hits. O75884. inhibition, % at 7.94 µM. recombinant RBBP9, FP-Rh probe fluorescence polarization;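 active means inhibition above the campaign mean of all tested compounds plus 3 SD, cut at about 14% in these data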
Target sequence (O75884 whole entry, looked up): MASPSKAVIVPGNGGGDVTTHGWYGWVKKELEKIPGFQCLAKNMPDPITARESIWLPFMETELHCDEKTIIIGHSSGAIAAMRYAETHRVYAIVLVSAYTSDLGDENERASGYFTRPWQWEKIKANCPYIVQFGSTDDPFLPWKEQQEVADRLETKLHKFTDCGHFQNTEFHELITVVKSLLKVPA
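Test system: recombinant human RBBP9; Timing: 30 min then 45 min, 25 °C; Detection: fluorescence polarization; Control set: RBBP9 with DMSO as uninhibited control, no-protein wells as full inhibition; Compound dosing: one concentration, 7.94 µM nominal, 0.794% DMSO; Probe or stimulus: FP-Rh activity-based probe, 375 nM before mixing.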
TNF death inh: TNF-alpha cell death inhibition in Jurkat FADD-/- cells; AID 463075; activation (protection from cell death), % at 10 µM; 220,000 compounds, 0.068% hits; Jurkat FADD-/- TNF necroptosis rescue, ATP luminescence, 24 h; 0 = TNF only, 100 = no-TNF cells;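 active means activation, meaning protection from cell death, of at least 50% relative to plate controls; inactive means activation below 50%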;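 further: necroptosis triggered by 40 ng/mL TNF-alpha added together with compound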
zVAD death inh: blocks zVAD induced death of L929 cells | AID 1377 | viability rescue, % at 10 µM | L929 zVAD necroptosis rescue, ATP luminescence, 24 h; with zVAD 60 µM | 220,000 compounds, 0.38% hits;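 active means activation, scaled between plate controls, above about 75%, limit read from the data; inactive means activation under that limit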
Wee1 degr inh: human Wee1 degradation inhibition, primary screen; P30291; HeLa Luc-Wee1K328M stability, luciferase luminescence; 100% = proteasome inhibitor MG132 effect; reporter increase, % at 5 µM; 220,000 compounds, 1.2% hits;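 active means activation above the mean of all tested compounds plus 3 SD, set per screening run, cut at about 8.8% in these data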;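 further: cells exposed to compound for 20 h before luminescence read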
p97 ATPase inh: inhibitors of human p97 ATPase; AID 1481; recombinant p97 ATPase, Kinase-Glo ATP luminescence, 3 h; 220,000 compounds, 0.42% hits; inhibition, % at 8 µM; in the data active means inhibition above about 15%
Numbers stand for hits; i = inactive; nt = not tested or not shown; ! = not confirmed by another sample.

SMILES | PfM18AAP inh | RBBP9 inh | TNF death inh | zVAD death inh | Wee1 degr inh | p97 ATPase inh
Cn1c(=O)c2c(ncn2CC(=O)NC(C)(C)C)n(C)c1=O | i | i | i | i | i | i
CCN(CC)CC(=O)Nc1c(C)cccc1C | i | i | i | i | i | 20!
O=c1/c(=C/c2ccc([N+](=O)[O-])cc2)sc2n1CCCN=2 | 28 | i | i | i | i | i
COCCCNc1nc2nonc2nc1N1CCN(C2CCCC2)CC1 | i | i | i | i | i | i
CCN1/C(=C/C=C/C=C/c2sc3ccccc3[n+]2CC)Sc2ccccc21 | 37 | i | i | i | i | i
CCOc1ccc(-c2onc(C(F)(F)F)c2-c2cscn2)c(O)c1 | i | i | i | i | i | 29
COC(=O)C1=C2SCC(=O)N2C(N)=C(C#N)C1 | i | i | i | i | 12 | i
COc1cccc(/C=N/NC(=O)NC2CCCCC2)c1O | i | i | i | i | 10 | i
CC(C)(CCO)NC(=S)NC1CC2C=CC1C2 (centres undefined) | i | i | i | i | i | i
Cc1ccccc1/C=N/Nc1nc2ccccc2c(=O)n1O | 31 | i | i | i | i | i
CCOc1ccc(N)c(SSc2cc(OCC)ccc2N)c1 | 43.3 | nt | nt | nt | nt | nt
Cc1cc2cc3c(cc2nc1SCC(=O)N1c2ccccc2CC1C)OCO3 (centres undefined) | i | i | i | i | i | i
O=C(C(O)c1ccccc1)N1N=C(c2ccccc2)CC1(O)C(F)(F)F (centres undefined) | i | nt | nt | nt | nt | nt
CCOc1cc(C(c2c(C)[nH][nH]c2=O)c2c(C)[nH][nH]c2=O)cc(Br)c1OC | 30.4 | nt | nt | nt | nt | nt
CCOC(=O)c1c(NC(=O)CSc2nc3nc(C)cc(C)n3n2)sc(CC)c1C | i | i | i | i | i | i
Cc1cc(C)c(C#N)c(Oc2ccccc2Br)n1 | i | i | i | i | i | i
CCN1CCN(C(=O)/C(C#N)=C/c2ccc(OC(F)F)cc2)CC1 | i | i | i | i | i | i
S=c1[nH]nc(-c2ccncc2)n1/N=C/C=C/c1ccco1 | 30.9 | i | i | i | i | i
Cc1cccc(C)c1OCc1nnc(SCC(=O)Nc2nccs2)o1 | 28 | i | i | i | i | i
CCCC(=Nc1ccccc1)C1=C(O)C(C(=O)OC)C(C)(C)CC1=O (centres undefined) | i | i | i | i | i | i
COc1ccc(N=c2ssnc2Cl)cc1 | i | i | i | i | i | i
CCCCNC(=O)Oc1c(Br)cc2sc(=O)oc2c1Br | 30 | 21 | i | i | i | i
NS(=O)(=O)c1ccccc1 | i | i | i | i | 14 | i
CCN(CC)C(=O)c1cn(CCC#N)nc1-c1ccc(F)cc1 | i | i | i | i | i | i
CC(=O)c1sc(C(=O)O)c(-c2ccco2)c1-c1ccco1 | 30 | i | i | i | i | i
SMILES | PfM18AAP inh | RBBP9 inh | TNF death inh | zVAD death inh | Wee1 degr inh | p97 ATPase inh
CCN=C1S/C(=C\c2ccc(O)c(OCC)c2)C(=O)N1CC | i | i | i | i | i | i
CCC(C)NC(=O)c1cc2cc3ccc(OC)cc3nc2s1 (centres undefined) | i | i | i | i | 9.0 | i
N#CCSc1nnc(-c2ccccc2O)n1Cc1ccccc1 | i | i | i | i | 11 | i
O=C(Cn1c(C(F)(F)F)nc2ccccc21)NCCN1CCCC1 | i | i | i | i | i | i
C=CCN(C(=O)c1csnn1)C(C(=O)NC1CCCC1)c1ccc(F)cc1 (centres undefined) | i | nt | nt | nt | nt | nt
COC(=O)COc1cccc2c(=O)n(CC(=O)NCc3ccc(F)cc3)ccc12 | i | i | i | i | 12 | i
CC(NC(=O)C1CCCN(S(=O)(=O)c2cnc[nH]2)C1)c1ccccc1 (centres undefined) | i | i | i | i | i | 18
O=C(NCc1ccc2c(c1)OCO2)C1CCCN1C(=O)Nc1ccc(Cl)cc1 (centres undefined) | i | nt | nt | nt | nt | nt
O=[N+]([O-])c1ccc(NNC(=S)Nc2ccc(F)cc2)cc1 | 29 | i | i | i | i | i
CC(C)OC(=O)c1ccc(NC(=O)C2C3CC4OC(=O)C2C4C3)cc1 (centres undefined) | i | i | i | i | 9.8 | i
Nc1nnnn1/N=C\c1ccc(Cl)c([N+](=O)[O-])c1 | i | i | i | i | i | i
COc1ccc(C(c2c(C)n(C)n(-c3ccccc3)c2=O)c2c(C)n(C)n(-c3ccccc3)c2=O)cc1OC | i | nt | nt | nt | nt | nt
CC1CCc2nc(NC(=O)C3CCCO3)sc2C1 (centres undefined) | i | i | i | i | 9.7 | i
CC(C)c1ccccc1NC(=O)COC(=O)c1cccnc1 | i | nt | nt | nt | nt | nt
CCOC(=O)C1=C2SCC(=O)N2C(N)=C(C#N)C1 | i | i | i | i | i | i
COCCN(C(C)=O)c1nnc(-c2ccccn2)s1 | i | i | i | i | i | i
O=C(Nc1nc(-c2ccccn2)cs1)c1ccc(Cl)s1 | i | i | i | i | 10.0 | i
O=c1c(O[C@@H]2O[C@H](CO)[C@H](O)[C@H](O)[C@H]2O)c(-c2ccc(O)c(O)c2)oc2cc(O)cc(O)c12 | 68 | i | nt | nt | i | i
COc1ccc(NC(=S)N(CCCN2CCOCC2)C(C)c2cc3cccc(OC)c3o2)cc1 (centres undefined) | i | i | i | i | i | i
Cc1ccc(-c2nnc(SCC(=O)N3CC(C)CC(C)C3)o2)cc1C (centres undefined) | i | i | i | i | i | i
COc1cc(/C=C(\C#N)C(=O)NC2CCCCC2)ccc1OCc1ccc(C(=O)O)cc1 | i | i | i | i | i | i
O=C(Nc1nccs1)c1cc2c(s1)CCCCC2 | i | i | 52 | i | i | i
CCOc1ccc(CN2CCN(Cc3nc4c(s3)CCCC4)CC2CCO)cc1 (centres undefined) | i | i | i | i | i | i
O=S(=O)(Nc1ncccn1)c1ccc(-n2cnnn2)cc1 | i | i | i | i | i | i
O=C(NC(C(=O)N/N=C/c1cccnc1)c1n[nH]c(=O)c2ccccc12)c1ccccc1 (centres undefined) | i | i | i | i | i | i
O=C1/C(=C\c2ccc(O)c(O)c2)SC(=S)N1Cc1ccccc1 | 48 | nt | nt | nt | nt | nt
